Data published in ChEMBL document CHEMBL3861959, “Synthesis and antiproliferative evaluation of novel 2-(4H-1,2,4-triazole-3-ylthio)acetamide derivatives as inducers of apoptosis in cancer cells” (Eur J Med Chem, 2016).

Experiments:
[1] = Cytotoxicity against human LOXIMVI cells assessed as cell growth at 10^-5 M after 48 hrs by SRB assay relative to control; assay type: functional; settings: LOX IMVI, read-out: Activity
Outline: (§1)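 NCI single-dose primary screen run under the US NCI protocol. Compounds tested at 10 µM across the 60-cell-line panel, with growth percent reported for each line.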

[2] = Cytotoxicity against human MOLT4 cells assessed as cell growth at 10^-5 M after 48 hrs by SRB assay relative to control; assay type: functional; settings: MOLT-4, 48 h, read-out: Activity; outline: as §1
[3] = Cytotoxicity against human UACC257 cells assessed as cell growth at 10^-5 M after 48 hrs by SRB assay relative to control; assay type: functional; settings: UACC-257, 48 h, read-out: Activity
Outline: (§2)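 Single-dose NCI 60-cell-line screen run under the US NCI protocol. Compounds tested at 10 µM. Read-out is growth percent for each cell line.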

[4] = Cytotoxicity against human SN12C cells assessed as cell growth at 10^-5 M after 48 hrs by SRB assay relative to control; assay type: functional; settings: read-out: Activity; outline: as §2
[5] = Cytotoxicity against human HT-29 cells assessed as cell growth at 10^-5 M after 48 hrs by SRB assay relative to control; assay type: functional; settings: HT-29, 48 h, read-out: Activity; outline: as §1
[6] = Cytotoxicity against human TK10 cells assessed as cell growth at 10^-5 M after 48 hrs by SRB assay relative to control; assay type: functional; settings: TK-10, 48 h, read-out: Activity; outline: as §2
[7] = Cytotoxicity against human M14 cells assessed as cell growth at 10^-5 M after 48 hrs by SRB assay relative to control; assay type: functional; settings: M14, 48 h, read-out: Activity; outline: as §1
[8] = Cytotoxicity against human UACC62 cells assessed as cell growth at 10^-5 M after 48 hrs by SRB assay relative to control; assay type: functional; settings: UACC-62, 48 h, read-out: Activity; outline: as §2
[9] = Cytotoxicity against human SF268 cells assessed as cell growth at 10^-5 M after 48 hrs by SRB assay relative to control; assay type: functional; settings: SF-268, 48 h, read-out: Activity; outline: as §1
[10] = Cytotoxicity against human U251 cells assessed as cell growth at 10^-5 M after 48 hrs by SRB assay relative to control; assay type: functional; settings: U-251, 48 h, read-out: Activity; outline: as §2
[11] = Cytotoxicity against human MDA-MB-231 cells assessed as cell growth at 10^-5 M after 48 hrs by SRB assay relative to control; assay type: functional; settings: MDA-MB-231, 48 h, read-out: Activity; outline: as §1
[12] = Cytotoxicity against human HCT15 cells assessed as cell growth at 10^-5 M after 48 hrs by SRB assay relative to control; assay type: functional; settings: HCT-15, 48 h, read-out: Activity; outline: as §1
[13] = Cytotoxicity against human HCC2998 cells assessed as cell growth at 10^-5 M after 48 hrs by SRB assay relative to control; assay type: functional; settings: HCC 2998, 48 h, read-out: Activity; outline: as §1
[14] = Cytotoxicity against human NCI-H226 cells assessed as cell growth at 10^-5 M after 48 hrs by SRB assay relative to control; assay type: functional; settings: NCI-H226, 48 h, read-out: Activity; outline: as §1
[15] = Cytotoxicity against human OVCAR8 cells assessed as cell growth at 10^-5 M after 48 hrs by SRB assay relative to control; assay type: functional; settings: OVCAR-8, 48 h, read-out: Activity; outline: as §1
[16] = Cytotoxicity against human SNB19 cells assessed as cell growth at 10^-5 M after 48 hrs by SRB assay relative to control; assay type: functional; settings: SNB-19, 48 h, read-out: Activity; outline: as §2
[17] = Cytotoxicity against human A498 cells assessed as cell growth at 10^-5 M after 48 hrs by SRB assay relative to control; assay type: functional; settings: A498, 48 h, read-out: Activity; outline: as §1
[18] = Cytotoxicity against human MCF7 cells assessed as cell growth at 10^-5 M after 48 hrs by SRB assay relative to control; assay type: functional; settings: MCF7, 48 h, read-out: Activity; outline: as §1
[19] = Cytotoxicity against human NCI-ADR-RES cells assessed as cell growth at 10^-5 M after 48 hrs by SRB assay relative to control; assay type: functional; settings: read-out: Activity; outline: as §1
[20] = Cytotoxicity against human SR cells assessed as cell growth at 10^-5 M after 48 hrs by SRB assay relative to control; assay type: functional; settings: read-out: Activity; outline: as §2
[21] = Cytotoxicity against human NCI-H322M cells assessed as cell growth at 10^-5 M after 48 hrs by SRB assay relative to control; assay type: functional; settings: read-out: Activity; outline: as §1
[22] = Cytotoxicity against human NCI-H460 cells assessed as cell growth at 10^-5 M after 48 hrs by SRB assay relative to control; assay type: functional; settings: NCI-H460, 48 h, read-out: Activity; outline: as §1
[23] = Cytotoxicity against human A549 cells assessed as cell growth at 10^-5 M after 48 hrs by SRB assay relative to control; assay type: functional; settings: A549, 48 h, read-out: Activity; outline: as §1
[24] = Cytotoxicity against human KM12 cells assessed as cell growth at 10^-5 M after 48 hrs by SRB assay relative to control; assay type: functional; settings: KM12, 48 h, read-out: Activity; outline: as §1
[25] = Cytotoxicity against human EKVX cells assessed as cell growth at 10^-5 M after 48 hrs by SRB assay relative to control; assay type: functional; settings: read-out: Activity; outline: as §1
[26] = Cytotoxicity against human Hs 578T cells assessed as cell growth at 10^-5 M after 48 hrs by SRB assay relative to control; assay type: functional; settings: read-out: Activity; outline: as §1
[27] = Cytotoxicity against human RXF393 cells assessed as cell growth at 10^-5 M after 48 hrs by SRB assay relative to control; assay type: functional; settings: RXF 393, 48 h, read-out: Activity; outline: as §1
[28] = Cytotoxicity against human SK-MEL-5 cells assessed as cell growth at 10^-5 M after 48 hrs by SRB assay relative to control; assay type: functional; settings: SK-MEL-5, 48 h, read-out: Activity; outline: as §2
[29] = Cytotoxicity against mouse NIH/3T3 cells assessed as decrease in cell survival after 48 hrs by MTT assay; assay type: toxicity, NIH3T3
[30] = Cytotoxicity against human Caki1 cells assessed as cell growth at 10^-5 M after 48 hrs by SRB assay relative to control; assay type: functional; settings: CAKI-1, 48 h, read-out: Activity; outline: as §1
[31] = Selectivity index, ratio of CC50 for human MT4 cells to EC50 for HIV2 ROD; assay type: toxicity, cell-based; settings: read-out: Ratio CC50/EC50
Outline: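 HIV-1 IIIB and HIV-2 ROD tested in MT-4 cells by MTT. Serial fivefold dilutions of compound added to triplicate mock- and virus-infected wells. MT-4 cells at 6 × 10^5 cells/mL. Absorbance read at 540/690 nm; median OD of three wells used. CC50 is the concentration reducing mock-infected OD540 by 50%. […]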

[32] = test system: Human immunodeficiency virus 1; test: Antiviral activity against HIV1 3B infected in human MT4 cells assessed as protection against virus-induced cytopathic effect after 5 days MTT assay; assay type: functional, cell-based; settings: Human immunodeficiency virus 1, 3B, MT4, 120 h
Outline: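 HIV-1 strain IIIB and HIV-2 strain ROD in MT-4 cells, MTT-based. Test compounds in serial five-fold dilutions, in triplicate wells run alongside mock-infected cells, with untreated infected and mock controls. MT-4 cells resuspended at 6 × 10^5 cells/mL. Absorbance read at 540 and 690 nm, median OD of three wells. EC50 is the 50% effective concentration.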

| SMILES | growth at 10 µM [1] [%] | growth at 10 µM [2] [%] | growth at 10 µM [3] [%] | growth at 10 µM [4] [%] | growth at 10 µM [5] [%] | growth at 10 µM [6] [%] | growth at 10 µM [7] [%] | growth at 10 µM [8] [%] | growth at 10 µM [9] [%] | growth at 10 µM [10] [%] | growth at 10 µM [11] [%] | growth at 10 µM [12] [%] | growth at 10 µM [13] [%] | growth at 10 µM [14] [%] | growth at 10 µM [15] [%] | growth at 10 µM [16] [%] | growth at 10 µM [17] [%] | growth at 10 µM [18] [%] | growth at 10 µM [19] [%] | growth at 10 µM [20] [%] | other results |
| --- | --- | --- | --- | --- | --- | --- | --- | --- | --- | --- | --- | --- | --- | --- | --- | --- | --- | --- | --- | --- | --- |
| Cc1ccc(C(C)C)c(OCc2nnc(SCC(=O)Nc3ccc(S(N)(=O)=O)cc3)n2Cc2ccccc2)c1 | 68.2 | 45.2 | 89 | 81.6 | 72.4 | 94 | 87.3 | 51.2 | 74 | 64.6 | 69.1 | 64.2 | 73.8 | 66.6 | 41.1 | 88.4 | 74.7 | 50 | 77.1 | 65.1 | growth at 10 µM [21]: 89.3%; growth at 10 µM [22]: 76.4%; growth at 10 µM [23]: 50.6%; growth at 10 µM [24]: 54.3%; growth at 10 µM [25]: 55.5%; growth at 10 µM [26]: 86.2%; growth at 10 µM [27]: 70.6%; growth at 10 µM [28]: 50.3%; IC50 at 48 h [29]: > 100 mg/L; growth at 10 µM [30]: 81.1%; selectivity ratio [31]: < 1; EC50 [32]: > 13 mg/L |
| CC(=O)Nc1ccc(OCc2nnc(SCC(=O)Nc3ccc(Br)cc3)n2Cc2ccccc2)cc1 | 33.4 | 64.7 | 98.4 | 85.7 | 93.9 | 87.1 | 43.5 | 32.5 | 70.9 | 88.5 | 75 | 60.4 | 85.6 | 80.3 | 84.8 | 92.3 | 82.1 | 70.2 | 68.2 | 97.7 | growth at 10 µM [21]: 81.2%; growth at 10 µM [22]: 74.3%; growth at 10 µM [23]: 78.5%; growth at 10 µM [24]: 56.4%; growth at 10 µM [25]: 70%; growth at 10 µM [26]: 97.9%; growth at 10 µM [27]: 101%; growth at 10 µM [28]: 69.8%; IC50 at 48 h [29]: > 100 mg/L; growth at 10 µM [30]: 72.5%; selectivity ratio [31]: ≤ 1; EC50 [32]: > 3.99 mg/L |
| Cc1ccc(C(C)C)c(OCc2nnc(SCC(=O)Nc3ccc(Cl)cc3)n2Cc2ccccc2)c1 | 64.4 | 73.7 | 105 | 56.5 | 70 | 71.9 | 99 | 94 | 88.6 | 40.9 | 75.7 | 76.7 | 89.7 | 88 | 67.3 | 80.3 | 78 | 75.7 | 69.1 | -6.63 | growth at 10 µM [21]: 72.5%; growth at 10 µM [22]: 17.7%; growth at 10 µM [23]: 27.9%; growth at 10 µM [24]: 76.9%; growth at 10 µM [25]: 69.6%; growth at 10 µM [26]: 75.5%; growth at 10 µM [27]: 101%; growth at 10 µM [28]: 90.5%; IC50 at 48 h [29]: > 100 mg/L; growth at 10 µM [30]: 93.9%; selectivity ratio [31]: < 1; EC50 [32]: > 65.9 mg/L |
